Source: ChEMBL document CHEMBL1123521, “Isozyme-specific enzyme inhibitors. 10. Adenosine 5'-triphosphate derivatives as substrates or inhibitors of methionine adenosyltransferases of rat normal and hepatoma tissues” (J Med Chem, 1986)

What was measured:
[1] = molecular target: S-adenosylmethionine synthase isoform type-2 (Rattus norvegicus) (UniProt P18298); test: Relative maximum velocity against rat Methionine adenosyltransferase II
Outline: (§1)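 Analogues at 1 mM tested as substrates of MAT-II (rat kidney) or MAT-T (Novikoff hepatoma), using 10 μL of enzyme stock per assay. Run at 37 °C for 30 min in Tris-HCl pH 8.2 with 150 mM KCl and 15 mM MgCl2, plus 60 μM [14C]methionine. Radiolabelled product bound to phosphocellulose disks and counted. Kinetic constants came from double-reciprocal plots.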

[2] = molecular target: S-adenosylmethionine synthase isoform type-1 (Rattus norvegicus) (UniProt P13444); test: Relative maximum velocity against liver (MAT-I) in rat methionine adenosyltransferase was reported
Outline: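 Substrate activity measured with rat liver MAT-I at 37 °C for 30 min, pH 7.5 HEPES buffer, with 380 μM [14C]methionine. ATP analogue at 1 mM, with a higher enzyme amount (10 μL stock). [14C]S-adenosylmethionine captured on phosphocellulose paper and counted by scintillation. Blanks lacked ATP. Constants taken from linear double-reciprocal plots.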

[3] = molecular target: S-adenosylmethionine synthase isoform type-2 (Rattus norvegicus) (UniProt P18298); test: Inhibitory potency against rat Methionine adenosyltransferase II
Outline: (§2)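 MAT-II from rat kidney extract, taken through DEAE chromatography and diluted 10-fold daily. Duplicate 30-min incubations at 37 °C in 150 mM KCl–15 mM MgCl2–5 mM DTT–50 mM Tris-HCl pH 8.2 with 60 μM [14C]methionine. Mg-complexed inhibitor used at two levels (1-5 × Ki) against six to eight Mg-ATP levels (0.5-4.0 × KM). Product counted on phosphocellulose disks.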

[4] = molecular target: S-adenosylmethionine synthase isoform type-1 (Rattus norvegicus) (UniProt P13444); test: Inhibitory potency against rat Methionine adenosyltransferase I
Outline: (§3)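 Rat liver MAT-I, prepared free of MAT-II and MAT-III and diluted 5-fold. Duplicate assays at 37 °C, 30 min, in 150 mM KCl–7.5 mM MgSO4–2 mM DTT–50 mM HEPES pH 7.5 with 380 μM [14C]methionine. Two inhibitor levels (1:1 Mg complexes, 1-5 × Ki) run against six to eight Mg-ATP levels spanning 0.5-4.0 × KM. Ki taken from kinetic plots.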

[5] = system: CNc1nc2c(N)ncnc2n1C1O[C@H](COP(=O)(O)OP(=O)(O)OP(=O)(O)O)[C@@H](O)[C@H]1O; test: (§4) Inhibitory constant against rat kidney Methionine adenosyltransferase II; outline: as §2
[6] = system: Nc1ncnc2c1ncn2[C@H]1C[C@H](O)[C@@H](COP(=O)(O)OP(=O)(O)OP(=O)(O)O)O1; test: as §4; outline: as §2
[7] = system: Nc1ncnc2c1ncn2C1O[C@H](COP(=O)(O)OP(=O)(O)OP(N)(=O)O)[C@@H](O)[C@H]1O; test: as §4; outline: as §2
[8] = system: CSc1nc2c(N)ncnc2n1[C@@H]1O[C@H](COP(=O)(O)OP(=O)(O)OP(=O)(O)O)[C@@H](O)[C@H]1O; test: as §4; outline: as §2
[9] = system: Nc1ncnc2c1ncn2[C@@H]1O[C@H](COP(=O)(O)OP(=O)(O)OP(=O)(O)O)[C@@H](O)[C@H]1O; test: Inhibitory constant against rat kidney Methionine adenosyltransferase II, activity expressed as conc of Mg-ATP for half maximal velocity
Outline: (§5)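 Kinetics at 37 °C for 30 min, in duplicate, in 50 mM Tris-HCl pH 8.2, 150 mM KCl, 15 mM MgCl2, 5 mM DTT. Enzyme was MAT-T from ascites-passaged Novikoff hepatoma cells or MAT-II from rat kidney, both DEAE-cellulose fractions, with 60 µM [14C]methionine. Inhibitors given as 1:1 Mg complexes at two levels against six to eight Mg-ATP levels (0.5–4.0 × KM). Product counted on phosphocellulose disks.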

[10] = molecular target: T1, S-adenosylmethionine synthetase (MAT 1 and MAT 2) (Rattus norvegicus) (UniProt P13444+P18298); test: Relative inhibitory potency T/II in rat methionine adenosyltransferase
[11] = molecular target: T1, S-adenosylmethionine synthetase (MAT 1 and MAT 2) (Rattus norvegicus); test: (§6) Inhibitory potency against rat methionine adenosyltransferase was reported; format: protein assay
Outline: (§7)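 MAT-T partly purified from rat Novikoff hepatoma cells grown intraperitoneally in rats: cytosol extract, DEAE-cellulose, stored at -20 °C, diluted 10-fold for use. Assay run in duplicate, 37 °C for 30 min, in 150 mM KCl–15 mM MgCl2–5 mM DTT–50 mM Tris-HCl pH 8.2 with 60 μM [14C]methionine. Inhibitors given as 1:1 Mg complexes at two levels of 1-5 × Ki, with six to eight Mg-ATP levels (0.5-4.0 × KM).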

[12] = system: CNc1nc2c(N)ncnc2n1C1O[C@H](COP(=O)(O)OP(=O)(O)OP(=O)(O)O)[C@@H](O)[C@H]1O; test: (§8) […] rat Methionine adenosyltransferase was reported; format: protein assay; outline: as §7
[13] = system: CSc1nc2c(N)ncnc2n1[C@@H]1O[C@H](COP(=O)(O)OP(=O)(O)OP(=O)(O)O)[C@@H](O)[C@H]1O; test: as §8; format: protein assay; outline: as §7
[14] = system: Nc1ncnc2c1ncn2[C@@H]1O[C@H](COP(=O)(O)OP(=O)(O)OP(=O)(O)O)[C@@H](O)[C@H]1O; test: Inhibition of methionine adenosyltransferase in Novikoff Hepatoma(MAT-T), activity expressed as conc of Mg-ATP for half maximal velocity; format: protein assay; outline: as §5
[15] = molecular target: S-adenosylmethionine synthase isoform type-2 (Rattus norvegicus) (UniProt P18298); test: Half maximal velocity relative to rat Methionine adenosyltransferase II
Outline: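 DEAE-purified rat kidney MAT-II in 50 mM Tris-HCl pH 8.2, 150 mM KCl, 15 mM MgCl2, 5 mM DTT, with 60 µM [14C]methionine. Analogue checked for substrate activity at 1 mM using more enzyme. Incubated 37 °C for 30 min in duplicate. Acid-quenched product bound to phosphocellulose disks and counted; blanks lacked ATP. KM taken from linear double-reciprocal plots.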

[16] = molecular target: T1, S-adenosylmethionine synthetase (MAT 1 and MAT 2) (Rattus norvegicus); test: Half maximal velocity relative to methionine adenosyltransferase; format: protein assay
Outline: (§9)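 ATP analogues run as Mg complexes and checked for substrate activity at 1 mM with more enzyme (10 µL stock). Apparent KM from linear double-reciprocal plots. MAT-I: rat liver, 50 mM HEPES pH 7.5, 150 mM KCl, 7.5 mM MgSO4, 2 mM DTT, 380 µM [14C]methionine. MAT-II (rat kidney) and MAT-T (Novikoff hepatoma DEAE fraction): 50 mM Tris-HCl pH 8.2, 150 mM KCl, 15 mM MgCl2, 5 mM DTT, 60 µM [14C]methionine. 37 °C, 30 min, duplicates.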

[17] = molecular target: S-adenosylmethionine synthase isoform type-1 (Rattus norvegicus) (UniProt P13444); test: Half maximal velocity relative to Methionine adenosyltransferase; outline: as §9
[18] = molecular target: S-adenosylmethionine synthase isoform type-2 (Rattus norvegicus) (UniProt P18298); test: as §6; outline: as §7
[19] = molecular target: T1, S-adenosylmethionine synthetase (MAT 1 and MAT 2) (Rattus norvegicus); test: Relative maximum velocity against rat Methionine adenosyltransferase was reported; format: protein assay; outline: as §1
[20] = molecular target: S-adenosylmethionine synthase isoform type-2 (Rattus norvegicus) (UniProt P18298); test: Relative maximum velocity against rat kidney Methionine adenosyltransferase II; outline: as §1
[21] = molecular target: T1, S-adenosylmethionine synthetase (MAT 1 and MAT 2) (Rattus norvegicus); test: Inhibitory potency against rat Methionine adenosyltransferase was reported; format: protein assay; outline: as §7
[22] = system: Nc1ncnc2c1ncn2[C@H]1C[C@H](O)[C@@H](COP(=O)(O)OP(=O)(O)OP(=O)(O)O)O1; test: Inhibitory constant against rat liver Methionine adenosyltransferase I; outline: as §3
[23] = system: Nc1ncnc2c1ncn2[C@@H]1O[C@H](COP(=O)(O)OP(=O)(O)OP(=O)(O)O)[C@@H](O)[C@H]1O; test: […] rat liver Methionine adenosyltransferase I, activity expressed as conc of Mg-ATP for half maximal velocity
Outline: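 Rat liver MAT-I, free of MAT-II and MAT-III, was assayed in 50 mM HEPES pH 7.5, 150 mM KCl, 7.5 mM MgSO4, 2 mM DTT, with 380 µM [14C]methionine, at 37 °C for 30 min in duplicate. Mg-complexed inhibitor was used at two levels against six to eight Mg-ATP levels (0.5–4.0 × KM). Labelled product was captured on phosphocellulose and scintillation-counted; blanks lacked ATP.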

S-adenosylmethionine synthase isoform type-1 (Rattus norvegicus), sequence (P13444 whole entry, canonical isoform): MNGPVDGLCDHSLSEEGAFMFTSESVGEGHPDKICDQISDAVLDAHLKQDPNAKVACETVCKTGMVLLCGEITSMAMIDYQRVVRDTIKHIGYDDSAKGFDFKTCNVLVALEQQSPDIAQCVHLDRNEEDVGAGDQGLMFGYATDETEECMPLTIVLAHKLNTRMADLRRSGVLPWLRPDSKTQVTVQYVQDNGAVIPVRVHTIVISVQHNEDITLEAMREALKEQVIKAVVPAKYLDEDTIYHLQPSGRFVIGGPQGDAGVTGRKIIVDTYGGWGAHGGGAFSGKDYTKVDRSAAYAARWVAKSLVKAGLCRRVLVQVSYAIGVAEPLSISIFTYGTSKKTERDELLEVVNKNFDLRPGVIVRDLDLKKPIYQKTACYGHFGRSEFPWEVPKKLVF
S-adenosylmethionine synthetase (MAT 1 and MAT 2) (Rattus norvegicus) (from UniProt P13444+P18298), sequence (P18298 whole entry, looked up): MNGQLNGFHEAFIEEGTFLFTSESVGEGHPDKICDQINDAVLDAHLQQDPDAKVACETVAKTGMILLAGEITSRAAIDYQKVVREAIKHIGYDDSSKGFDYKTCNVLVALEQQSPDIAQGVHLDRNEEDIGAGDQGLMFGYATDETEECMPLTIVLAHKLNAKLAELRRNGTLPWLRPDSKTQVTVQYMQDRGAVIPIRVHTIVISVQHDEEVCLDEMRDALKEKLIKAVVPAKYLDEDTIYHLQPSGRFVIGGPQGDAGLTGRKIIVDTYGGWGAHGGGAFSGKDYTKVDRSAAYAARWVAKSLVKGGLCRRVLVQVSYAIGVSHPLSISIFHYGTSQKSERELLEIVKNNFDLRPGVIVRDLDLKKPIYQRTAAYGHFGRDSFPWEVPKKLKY
S-adenosylmethionine synthetase (MAT 1 and MAT 2) (Rattus norvegicus) (from UniProt P13444+P18298), sequence (P13444 whole entry, looked up): as the sequence (P13444 whole entry, canonical isoform) above
S-adenosylmethionine synthase isoform type-2 (Rattus norvegicus), P18298, sequence (P18298 whole entry, canonical isoform): as the sequence (P18298 whole entry, looked up) above
S-adenosylmethionine synthase isoform type-2 (Rattus norvegicus), sequence (P18298 whole entry, canonical isoform): as the sequence (P18298 whole entry, looked up) above
S-adenosylmethionine synthase isoform type-1 (Rattus norvegicus), P13444, sequence (P13444 whole entry, canonical isoform): as the sequence (P13444 whole entry, canonical isoform) above

Nc1ncnc2c1ncn2[C@H]1C[C@H](O)[C@@H](COP(=O)(O)OP(=O)(O)OP(=O)(O)O)O1
Relative Vmax [1]: 6.5
Relative Vmax [2]: 26
Inhibition potency [3]: 0.035
Inhibition potency [4]: 0.091

S-adenosylmethionine synthase isoform type-2 (Rattus norvegicus), P18298
Km [5]: 160 µM
Km [6]: 4000 µM
Km [7]: 3300 µM
Km [8]: 100 µM
Km [9]: 140 µM

CCCC(OP(=O)(O)OP(=O)(O)OP(=O)(O)O)[C@H]1O[C@@H](n2cnc3c(N)ncnc32)[C@H](O)[C@@H]1O (some centres undefined)
Inhibition potency [3]: 2.92
Inhibition potency T/II [10]: 1.3
Inhibition potency [11]: 3.78

S-adenosylmethionine synthetase (MAT 1 and MAT 2) (Rattus norvegicus) (from UniProt P13444+P18298)
Km [12]: 230 µM
Km [13]: 200 µM
Km [14]: 140 µM

CO[C@H]1[C@@H](O)[C@H](n2cnc3c(N)ncnc32)O[C@@H]1COP(=O)(O)OP(=O)(O)OP(=O)(O)O
Inhibition potency [3]: 0.82
Inhibition potency T/II [10]: 0.95
Inhibition potency [11]: 0.78

Nc1ncnc2c1ncn2[C@@H]1O[C@H](COP(=O)(O)OP(=O)(O)OP(=O)(O)O)[C@@H](O)[C@H]1O
Relative Vmax [15]: 100
Relative Vmax [16]: 100
Relative Vmax [17]: 100

CNc1nc2c(N)ncnc2n1C1O[C@H](COP(=O)(O)OP(=O)(O)OP(=O)(O)O)[C@@H](O)[C@H]1O (some centres undefined)
Inhibition potency [18]: 0.61
Relative Vmax [19]: 19
Inhibition potency [3]: 0.88
Inhibition potency T/II [10]: 0.69
Relative Vmax [20]: 37

CC(OP(=O)(O)OP(=O)(O)OP(=O)(O)O)[C@H]1O[C@@H](n2cnc3c(N)ncnc32)[C@H](O)[C@@H]1O (some centres undefined)
Inhibition potency [3]: 0.74
Inhibition potency T/II [10]: 2.4
Inhibition potency [4]: 15.6
Inhibition potency [11]: 1.75

Nc1ncnc2c1ncn2[C@@H]1O[C@H](COP(=O)(O)OP(=O)(O)NP(=O)(O)O)[C@@H](O)[C@H]1O
Inhibition potency [3]: 25.5
Inhibition potency T/II [10]: 1.4
Inhibition potency [21]: 35

CSc1nc2c(N)ncnc2n1[C@@H]1O[C@H](COP(=O)(O)OP(=O)(O)OP(=O)(O)O)[C@@H](O)[C@H]1O
Relative Vmax [19]: 7.3
Inhibition potency [3]: 1.4
Inhibition potency T/II [10]: 0.5
Inhibition potency [21]: 0.7
Relative Vmax [20]: 3.1

Nc1ncnc2c1nc(SCCC(N)C(=O)O)n2C1O[C@H](COP(=O)(O)OP(=O)(O)OP(=O)(O)O)[C@@H](O)[C@H]1O (some centres undefined)
Inhibition potency [3]: 0.27

CO[C@@H]1[C@H](O)[C@@H](COP(=O)(O)OP(=O)(O)OP(=O)(O)O)O[C@H]1n1cnc2c(N)ncnc21
Inhibition potency [3]: 1
Inhibition potency T/II [10]: 0.82
Inhibition potency [11]: 0.82

Nc1ncnc2c1ncn2C1O[C@H](COP(=O)(O)OP(=O)(O)OP(N)(=O)O)[C@@H](O)[C@H]1O (some centres undefined)
Inhibition potency [3]: 0.042
Relative Vmax [20]: 97

CCCCNc1ncnc2c1ncn2C1O[C@H](COP(=O)(O)OP(=O)(O)OP(=O)(O)O)[C@@H](O)[C@H]1O (some centres undefined)
Inhibition potency [3]: 0.26
Inhibition potency T/II [10]: 2.5

S-adenosylmethionine synthase isoform type-1 (Rattus norvegicus), P13444
Km [22]: 1540 µM
Km [23]: 140 µM

CSc1nc(N)c2ncn([C@@H]3O[C@H](COP(=O)(O)OP(=O)(O)OP(=O)(O)O)[C@@H](O)[C@H]3O)c2n1
Inhibition potency [3]: 0.23
Inhibition potency T/II [10]: 5.5
Inhibition potency [21]: 1.27

Nc1ncnc2c1ncn2[C@@H]1O[C@H](COP(=O)(O)CP(=O)(O)OP(=O)(O)O)[C@@H](O)[C@H]1O
Inhibition potency [3]: 0.46
Inhibition potency T/II [10]: 0.89
Inhibition potency [21]: 0.41
